Shown are actives, neighbours in structure and some others; about 3.2% of the full set was active somewhere.
UBC13 polyUb: inhibitors of human UBC13 polyubiquitin chain formation | P61088 | TR-FRET | inhibition, % at 20 µM | 330,000 compounds, 0.47% hits; in the data active means inhibition above about 45%, passing the limit was not always enough
MEKK3 PB1 HTS: MEKK3-MEK5 PB1 interaction, increase or decrease | Q99759 | bead-based flow cytometry, Alexa488-MEK5 binding to MEKK3; actives lie on both sides; 0 = blocked by unlabeled MEK5, 100 = vehicle | binding response (% of control), % at 10 µM | 290,000 compounds, 1.4% hits;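 active means binding response more than 3 SD above or below the average of its plate-row segment, actives on both sides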;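 further: Alexa488 bead fluorescence after subtracting the streptavidin-only scavenger bead signal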
Target sequence (Q99759 whole entry, looked up): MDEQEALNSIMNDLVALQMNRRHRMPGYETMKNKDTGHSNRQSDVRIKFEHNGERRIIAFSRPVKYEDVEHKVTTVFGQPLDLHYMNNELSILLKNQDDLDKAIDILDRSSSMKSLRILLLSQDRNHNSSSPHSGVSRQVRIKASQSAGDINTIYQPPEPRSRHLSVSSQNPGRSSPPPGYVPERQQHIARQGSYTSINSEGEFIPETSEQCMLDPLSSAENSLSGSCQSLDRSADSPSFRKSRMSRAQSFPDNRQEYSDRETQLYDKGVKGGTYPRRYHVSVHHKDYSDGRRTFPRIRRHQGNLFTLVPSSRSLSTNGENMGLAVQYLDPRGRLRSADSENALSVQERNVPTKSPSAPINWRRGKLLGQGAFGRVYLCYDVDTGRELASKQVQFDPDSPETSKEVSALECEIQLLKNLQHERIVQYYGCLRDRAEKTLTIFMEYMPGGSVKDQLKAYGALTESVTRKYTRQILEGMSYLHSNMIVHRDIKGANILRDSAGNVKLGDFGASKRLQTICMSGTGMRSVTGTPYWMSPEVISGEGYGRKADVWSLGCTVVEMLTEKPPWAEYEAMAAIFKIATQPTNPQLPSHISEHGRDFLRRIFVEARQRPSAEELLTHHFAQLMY
DSG3 Ab inh: human desmoglein-3 autoantibody binding inhibition. P32926. DSG3-coupled beads, scFv-anti-DSG3-GFP binding, flow cytometry; hits give low values. binding (percent of control), % at 10 µM. 310,000 compounds, 0.48% hits. AID 588358;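 active means binding more than 3 SD below its plate's average and above zero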;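 further: hits lower antibody fragment binding to DSG3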
Apaf-1 inh: blocks human Apaf-1 apoptosome activity. reconstituted apoptosome caspase-3 activity, DEVD-Rh110 fluorescence. inhibition, % at 20 µM. 330,000 compounds, 0.71% hits. AID 489030; active means inhibition of at least 40% at 20 µM;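 further: plate controls were DMSO wells for no effect and DEVD-CHO caspase inhibitor wells for full effect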
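Assay system – apoptosome proteins · Medium – Hepes buffer, pH 7.5 · Also added – cytochrome c with DEVD-Rh110 · Timing – 30 min compound preincubation, 50 min activation, room temperature · Detection – Rh110 fluorescence, excitation 480 nm, emission 540 nm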
MEKK2 mut-MEK5: signal of MEK5 binding to mutant human MEKK2 PB1 domain. AID 1530. 290,000 compounds, 0.35% hits. percent response, % at 10 µM. bead flow cytometry, Alexa488-MEK5 binding to MEKK2 mutant; in the data active means percent response above about 24%, passing the limit was not always enough
MEKK2wt PB1 HTS: raises or lowers MEK5 binding to wildtype human MEKK2 PB1 domain; Q9Y2U5; bead flow cytometry, Alexa488-MEK5 binding to MEKK2 WT; actives lie on both sides; binding response (% of control), % at 10 µM; 290,000 compounds, 1.1% hits; AID 1531; in the data active means binding response below about 67% or above about 130%
MEKK2wt confirm: raises or lowers MEK5 binding to wildtype human MEKK2, retest. shares compounds with MEKK3 PB1 HTS. bead flow cytometry, Alexa488-MEK5 binding to MEKK2 WT; actives lie on both sides. binding response (% of control), % at 10 µM. 5,900 compounds, 2.4% hits. AID 1892; in the data active means binding response below about 16% or above about 210%; inactive means in between
MEKK2mut-MEK5: signal of MEK5 binding to mutant human MEKK2, retest. shares compounds with MEKK3 PB1 HTS. bead flow cytometry, Alexa488-MEK5 binding to MEKK2 mutant. percent response, % at 10 µM. 5,900 compounds, 2% hits; in the data active means percent response mostly above about 71%, no sharp cut-off; inactive means mostly below about 38%;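 further: higher means compound restores mutant binding toward wildtype level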
MEKK3 confirm: MEKK3-MEK5 PB1 inhibition, single concentration confirmation. AID 1894. shares compounds with MEKK3 PB1 HTS. 5,900 compounds, 1.8% hits. binding response (% of control), % at 10 µM. bead flow cytometry, Alexa488-MEK5 binding to MEKK3; hits give low values;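 active means binding response below 72% of control, or above a set upper limit, though filed actives all read lower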;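 further: 100% = DMSO only wells and 0% = binding blocked by excess unlabeled MEK5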
Numbers without * were called inactive; [ ] = dose if it differs, or a comment.

`O=S(=O)(Cc1ccccc1)C(c1ccccc1)S(=O)(=O)Cc1ccccc1` gave DSG3 Ab inh 106.
Screening CCN(CC)CCNC(=O)c1ccc(NC(=O)c2cn(-c3ccccc3)nc2-c2cccs2)cc1 returned UBC13 polyUb 103*, MEKK3 PB1 HTS 107, DSG3 Ab inh 111, Apaf-1 inh 25, MEKK2 mut-MEK5 49, MEKK2wt PB1 HTS 212*, MEKK2wt confirm 212*, MEKK2mut-MEK5 53 and MEKK3 confirm 108.
CNC1=C(N(C(C)=O)c2ccc(Br)cc2)C(=O)c2ccccc2C1=O was read as MEKK3 PB1 HTS 90, MEKK2 mut-MEK5 -6 and MEKK2wt PB1 HTS 91.
For Nc1ncnn1Cc1ccccc1 the results were DSG3 Ab inh 96.
Screening COc1ccc(CC(=O)N2CCCC(CNC(=O)c3ccccc3Cl)C2)cc1 (stereo not drawn) returned UBC13 polyUb 2, MEKK3 PB1 HTS 47*[inhibitor], DSG3 Ab inh 102, Apaf-1 inh -11, MEKK2 mut-MEK5 -35, MEKK2wt PB1 HTS 54, MEKK2wt confirm 106, MEKK2mut-MEK5 9 and MEKK3 confirm 107.
`Oc1ccc(C=NNC(=S)Nc2cccnc2)nc1` gave DSG3 Ab inh 91.
For CCOc1ccc(C(=O)Nc2ccc(N3CCN(C(=O)c4ccco4)CC3)cc2)cc1Br the results were DSG3 Ab inh 65.
COC(=O)C1CCN(c2ccc([N+](=O)[O-])cc2)CC1 was read as UBC13 polyUb -19, MEKK3 PB1 HTS 90, DSG3 Ab inh 104, Apaf-1 inh -6, MEKK2 mut-MEK5 -3 and MEKK2wt PB1 HTS 94.
`CC(C)OCCCNC(=O)c1cc(-c2cccnc2)nc2ccccc12` gave UBC13 polyUb 2, MEKK3 PB1 HTS 99, DSG3 Ab inh 92, Apaf-1 inh -2, MEKK2 mut-MEK5 1 and MEKK2wt PB1 HTS 100.
`COc1cccc(NC(=O)C(c2ccccc2)N2CCCCC2)c1` (stereo not drawn) gave UBC13 polyUb -4, MEKK3 PB1 HTS 95, DSG3 Ab inh 97, Apaf-1 inh 4, MEKK2 mut-MEK5 -1 and MEKK2wt PB1 HTS 97.
For CN(C)c1ccc(/C=C(\C#N)C(=O)Nc2nc3c(s2)CCN(Cc2ccccc2)C3)cc1 the results were UBC13 polyUb -217, MEKK3 PB1 HTS 97, Apaf-1 inh 20, MEKK2 mut-MEK5 -22, MEKK2wt PB1 HTS 71*[inhibitor], MEKK2wt confirm 98, MEKK2mut-MEK5 7 and MEKK3 confirm 106.
Screening Cc1sc(N/N=C/c2ccco2)nc1-c1ccccc1 returned UBC13 polyUb -11, MEKK3 PB1 HTS 131*, DSG3 Ab inh 91, Apaf-1 inh 30, MEKK2 mut-MEK5 -1, MEKK2wt PB1 HTS 98, MEKK2wt confirm 106, MEKK2mut-MEK5 5 and MEKK3 confirm 103.
Cc1ccc(C)c(N(CC(=O)N2CCCC2)S(C)(=O)=O)c1 was read as UBC13 polyUb -3, MEKK3 PB1 HTS 103, DSG3 Ab inh 101, Apaf-1 inh 6, MEKK2 mut-MEK5 2 and MEKK2wt PB1 HTS 105.
CCN(CC)CCN1C(=O)C(=O)/C(=C(/O)c2ccc(S(=O)(=O)N3CCOCC3)cc2)C1c1ccc(C(C)C)cc1 (stereo not drawn) was read as UBC13 polyUb -8, MEKK3 PB1 HTS 102, DSG3 Ab inh 95, Apaf-1 inh 5, MEKK2 mut-MEK5 2 and MEKK2wt PB1 HTS 103.
Cc1cc(=O)c2c(=O)[nH][nH]c2[nH]1 was read as DSG3 Ab inh 97.
Cc1ccc(S(=O)(=O)Oc2cccc(/C=N/Nc3ccc(C(=O)O)cc3)c2)cc1 was read as UBC13 polyUb 21, MEKK3 PB1 HTS 132*, DSG3 Ab inh 96, Apaf-1 inh -20, MEKK2 mut-MEK5 28, MEKK2wt PB1 HTS 128, MEKK2wt confirm 105, MEKK2mut-MEK5 7 and MEKK3 confirm 104.
For Cn1nc(C(F)(F)F)c(-c2ccc(Br)cc2)c1NC(=O)Nc1ccc(F)cc1F the results were UBC13 polyUb 6, MEKK3 PB1 HTS 133*, DSG3 Ab inh 112, Apaf-1 inh -2, MEKK2 mut-MEK5 31, MEKK2wt PB1 HTS 138*, MEKK2wt confirm 110, MEKK2mut-MEK5 2 and MEKK3 confirm 102.
CC1(C)CC(=O)C(Sc2ccc(Br)cc2)=C(O)C1 was read as UBC13 polyUb 8, MEKK3 PB1 HTS 73*[inhibitor], DSG3 Ab inh 114, Apaf-1 inh -9, MEKK2 mut-MEK5 -4, MEKK2wt PB1 HTS 84, MEKK2wt confirm 98, MEKK2mut-MEK5 -7 and MEKK3 confirm 90.
Screening Cc1nc(NC(=O)C23CC4CC(CC(C4)C2)C3)sc1Cc1ccc2c(c1)OCO2 returned UBC13 polyUb 10, MEKK3 PB1 HTS 108, DSG3 Ab inh 110, Apaf-1 inh 10, MEKK2 mut-MEK5 30, MEKK2wt PB1 HTS 147*, MEKK2wt confirm 131, MEKK2mut-MEK5 15 and MEKK3 confirm 105.
`Cc1ccc(CNC(=O)C(=O)NCC(c2ccco2)N2CCOCC2)cc1` (stereo not drawn) gave UBC13 polyUb 4, MEKK3 PB1 HTS 129*, DSG3 Ab inh 91, Apaf-1 inh -8, MEKK2 mut-MEK5 0, MEKK2wt PB1 HTS 102, MEKK2wt confirm 103, MEKK2mut-MEK5 -3 and MEKK3 confirm 98.
For COc1ccc(S(=O)(=O)N(C)CC(=O)Nc2ccccc2SC)cc1Cl the results were UBC13 polyUb 13, MEKK3 PB1 HTS 82*[inhibitor], DSG3 Ab inh 98, Apaf-1 inh 15, MEKK2 mut-MEK5 -8, MEKK2wt PB1 HTS 89, MEKK2wt confirm 102, MEKK2mut-MEK5 3 and MEKK3 confirm 107.
For COc1ccccc1N1CCN(C(=O)c2cc3cc(F)ccc3[nH]2)CC1 the results were UBC13 polyUb -1, MEKK3 PB1 HTS 108, DSG3 Ab inh 106, Apaf-1 inh 15, MEKK2 mut-MEK5 7 and MEKK2wt PB1 HTS 103.

Screens: PubChem BioAssay, several laboratories
